This passage reports Activity and inhibition results from ChEMBL document CHEMBL2203081 (Bioorg Med Chem Lett, 2012).

Each structure is given as a SMILES string. Active and inactive are the calls of the source. No cut-off for these calls is given here.

For assay [1], the target named is Serine/threonine-protein kinase 32B (Homo sapiens) (UniProt Q9NY57). The experiment in a line: Inhibition of YANK2 assessed as residual activity at 10 uM relative to control.
Assay [2] has as its target Casein kinase I isoform epsilon (Homo sapiens) (UniProt P49674). The assay can be described thus: Inhibition of CSNK1E assessed as residual activity at 10 uM relative to control. An outline of the steps: (§1)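 Competition kinase-binding assay (KINOMEscan) across a non-redundant panel of 329 kinases beyond the radiometric panel; residual binding expressed relative to control.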

In assay [3] the target is Casein kinase I isoform delta (Homo sapiens) (UniProt P48730). The experiment in a line: Inhibition of CSNK1D assessed as residual activity at 10 uM relative to control. In short, it runs like this: as §1
The target in assay [4] is T1, Serine/threonine-protein kinase D1 (Homo sapiens) (UniProt Q15139).
T1 sequence (whole entry): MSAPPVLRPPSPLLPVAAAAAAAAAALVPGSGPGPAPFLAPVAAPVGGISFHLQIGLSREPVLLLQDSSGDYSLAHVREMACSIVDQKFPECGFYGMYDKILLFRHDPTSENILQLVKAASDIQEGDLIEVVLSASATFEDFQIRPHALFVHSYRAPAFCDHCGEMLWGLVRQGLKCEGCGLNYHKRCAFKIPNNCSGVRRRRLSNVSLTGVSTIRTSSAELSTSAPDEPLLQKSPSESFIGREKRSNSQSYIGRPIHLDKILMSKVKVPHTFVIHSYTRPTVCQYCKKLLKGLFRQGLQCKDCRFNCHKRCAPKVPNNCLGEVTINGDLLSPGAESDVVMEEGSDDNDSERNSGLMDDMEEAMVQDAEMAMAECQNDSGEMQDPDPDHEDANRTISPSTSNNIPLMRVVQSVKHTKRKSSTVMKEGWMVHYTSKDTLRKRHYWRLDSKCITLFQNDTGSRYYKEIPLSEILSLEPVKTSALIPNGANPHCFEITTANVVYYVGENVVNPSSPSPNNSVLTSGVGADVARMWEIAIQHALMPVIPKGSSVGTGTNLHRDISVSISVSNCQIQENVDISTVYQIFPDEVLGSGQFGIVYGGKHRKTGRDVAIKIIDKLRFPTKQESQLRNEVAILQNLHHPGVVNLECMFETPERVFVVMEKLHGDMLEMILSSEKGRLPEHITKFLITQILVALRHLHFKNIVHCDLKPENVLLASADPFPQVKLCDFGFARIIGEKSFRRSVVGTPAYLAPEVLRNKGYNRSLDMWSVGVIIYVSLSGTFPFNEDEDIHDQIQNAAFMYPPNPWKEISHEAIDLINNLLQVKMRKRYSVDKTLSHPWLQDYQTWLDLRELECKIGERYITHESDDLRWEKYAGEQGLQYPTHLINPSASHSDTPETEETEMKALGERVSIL
The assay can be described thus: Inhibition of PKD1 assessed as residual activity at 1 uM.

The target of assay [5] is Microtubule-associated serine/threonine-protein kinase 1 (Homo sapiens) (UniProt Q9Y2H9). The assay can be described thus: Inhibition of MAST1 assessed as residual activity at 10 uM relative to control.
The target in assay [6] is Serine/threonine-protein kinase LATS2 (Homo sapiens) (UniProt Q9NRM7). The experiment in a line: Inhibition of LATS2 assessed as residual activity at 10 uM relative to control.
Assay [7] addresses Tyrosine-protein kinase BTK (Homo sapiens) (UniProt Q06187). The experiment in a line: Inhibition of BTK assessed as residual activity at 10 uM relative to control.
The target in assay [8] is Serine/threonine-protein kinase RIO2 (Homo sapiens) (UniProt Q9BVS4). The assay can be described thus: Inhibition of RIOK2 assessed as residual activity at 10 uM relative to control.
Sequence of Serine/threonine-protein kinase RIO2 (Homo sapiens) (Q9BVS4 whole entry, looked up): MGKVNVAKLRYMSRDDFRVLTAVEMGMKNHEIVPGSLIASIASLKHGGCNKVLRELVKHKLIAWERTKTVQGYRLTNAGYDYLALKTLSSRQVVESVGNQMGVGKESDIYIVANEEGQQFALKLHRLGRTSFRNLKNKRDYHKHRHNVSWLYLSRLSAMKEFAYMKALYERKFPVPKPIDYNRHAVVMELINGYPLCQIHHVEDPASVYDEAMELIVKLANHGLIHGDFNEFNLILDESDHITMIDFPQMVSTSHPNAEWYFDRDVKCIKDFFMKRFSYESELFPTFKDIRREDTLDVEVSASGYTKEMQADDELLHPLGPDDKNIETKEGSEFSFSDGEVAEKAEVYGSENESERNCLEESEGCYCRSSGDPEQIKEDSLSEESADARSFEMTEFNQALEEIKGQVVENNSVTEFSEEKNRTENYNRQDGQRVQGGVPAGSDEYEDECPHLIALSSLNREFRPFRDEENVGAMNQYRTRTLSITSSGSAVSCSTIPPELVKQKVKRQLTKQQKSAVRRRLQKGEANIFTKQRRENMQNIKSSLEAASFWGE
For assay [9], the target named is RAC-gamma serine/threonine-protein kinase (Homo sapiens) (UniProt Q9Y243). The experiment in a line: Inhibition of AKT3 assessed as residual activity at 10 uM relative to control.
A short description of assay [10]: Inhibition of FLT3 ITD mutant assessed as residual activity at 10 uM relative to control.
The target of assay [11] is Tyrosine-protein kinase Yes (Homo sapiens) (UniProt P07947). The assay can be described thus: Inhibition of YES1 assessed as residual activity at 1 uM.
The target of assay [12] is Phosphatidylinositol 4-phosphate 3-kinase C2 domain-containing subunit beta (Homo sapiens) (UniProt O00750). The experiment in a line: Inhibition of PIK3C2B assessed as residual activity at 10 uM relative to control.
Sequence of Phosphatidylinositol 4-phosphate 3-kinase C2 domain-containing subunit beta (Homo sapiens) (O00750 whole entry, the tested form may be a part): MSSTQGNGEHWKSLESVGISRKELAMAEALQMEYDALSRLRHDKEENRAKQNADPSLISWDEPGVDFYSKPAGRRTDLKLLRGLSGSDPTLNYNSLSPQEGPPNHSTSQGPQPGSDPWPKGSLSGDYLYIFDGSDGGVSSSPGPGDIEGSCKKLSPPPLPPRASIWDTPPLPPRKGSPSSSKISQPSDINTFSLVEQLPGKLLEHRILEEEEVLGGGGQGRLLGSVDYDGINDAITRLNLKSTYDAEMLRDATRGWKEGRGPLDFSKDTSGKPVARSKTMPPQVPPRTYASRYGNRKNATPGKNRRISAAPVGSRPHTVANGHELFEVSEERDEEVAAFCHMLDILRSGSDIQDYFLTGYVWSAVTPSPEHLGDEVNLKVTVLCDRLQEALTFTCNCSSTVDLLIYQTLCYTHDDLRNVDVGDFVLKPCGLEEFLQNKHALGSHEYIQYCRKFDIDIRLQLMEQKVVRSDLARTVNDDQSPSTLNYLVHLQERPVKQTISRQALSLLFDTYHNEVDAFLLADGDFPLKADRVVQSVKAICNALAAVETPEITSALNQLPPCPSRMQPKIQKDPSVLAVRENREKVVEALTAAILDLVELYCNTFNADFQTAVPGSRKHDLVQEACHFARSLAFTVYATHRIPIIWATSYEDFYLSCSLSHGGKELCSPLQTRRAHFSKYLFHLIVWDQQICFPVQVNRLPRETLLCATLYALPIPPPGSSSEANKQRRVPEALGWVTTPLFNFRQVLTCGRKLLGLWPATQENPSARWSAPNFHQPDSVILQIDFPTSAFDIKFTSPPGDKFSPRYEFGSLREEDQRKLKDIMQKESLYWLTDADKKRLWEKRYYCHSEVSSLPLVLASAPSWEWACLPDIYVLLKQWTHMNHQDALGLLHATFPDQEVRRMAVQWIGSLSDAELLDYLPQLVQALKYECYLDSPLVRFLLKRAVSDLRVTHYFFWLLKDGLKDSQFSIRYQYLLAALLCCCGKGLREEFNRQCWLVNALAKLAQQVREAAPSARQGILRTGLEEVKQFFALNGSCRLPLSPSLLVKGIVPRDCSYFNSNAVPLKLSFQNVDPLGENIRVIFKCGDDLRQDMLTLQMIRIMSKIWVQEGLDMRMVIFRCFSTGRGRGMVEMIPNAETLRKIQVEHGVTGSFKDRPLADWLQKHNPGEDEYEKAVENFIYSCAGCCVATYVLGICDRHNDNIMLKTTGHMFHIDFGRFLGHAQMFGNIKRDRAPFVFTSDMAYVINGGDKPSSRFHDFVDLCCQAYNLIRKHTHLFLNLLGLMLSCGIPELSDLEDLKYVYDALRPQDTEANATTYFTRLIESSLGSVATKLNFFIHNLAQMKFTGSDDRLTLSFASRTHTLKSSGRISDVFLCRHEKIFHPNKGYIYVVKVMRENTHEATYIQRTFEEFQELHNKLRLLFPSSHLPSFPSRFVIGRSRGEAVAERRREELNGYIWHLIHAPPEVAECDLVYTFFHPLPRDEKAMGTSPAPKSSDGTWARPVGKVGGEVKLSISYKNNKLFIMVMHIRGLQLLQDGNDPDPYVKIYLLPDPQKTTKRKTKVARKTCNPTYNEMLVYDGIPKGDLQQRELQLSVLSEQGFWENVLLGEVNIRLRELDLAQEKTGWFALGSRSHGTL
The target in assay [13] is Leucine-rich repeat serine/threonine-protein kinase 2 (Mus musculus) (UniProt Q5S006). The experiment in a line: Inhibition of LRRK2 in Swiss mouse 3T3 cells assessed as inhibition of Ser935 autophosphorylation after 90 mins by immunoblot method. To be noted: NIH3T3. It is filed as cell-based.
Assay [14] deals with Leucine-rich repeat serine/threonine-protein kinase 2 (Homo sapiens) (UniProt Q5S007). To be noted: HEK293, 0.3 to 1 uM.
Sequence of Leucine-rich repeat serine/threonine-protein kinase 2 (Homo sapiens) (Q5S007 whole entry): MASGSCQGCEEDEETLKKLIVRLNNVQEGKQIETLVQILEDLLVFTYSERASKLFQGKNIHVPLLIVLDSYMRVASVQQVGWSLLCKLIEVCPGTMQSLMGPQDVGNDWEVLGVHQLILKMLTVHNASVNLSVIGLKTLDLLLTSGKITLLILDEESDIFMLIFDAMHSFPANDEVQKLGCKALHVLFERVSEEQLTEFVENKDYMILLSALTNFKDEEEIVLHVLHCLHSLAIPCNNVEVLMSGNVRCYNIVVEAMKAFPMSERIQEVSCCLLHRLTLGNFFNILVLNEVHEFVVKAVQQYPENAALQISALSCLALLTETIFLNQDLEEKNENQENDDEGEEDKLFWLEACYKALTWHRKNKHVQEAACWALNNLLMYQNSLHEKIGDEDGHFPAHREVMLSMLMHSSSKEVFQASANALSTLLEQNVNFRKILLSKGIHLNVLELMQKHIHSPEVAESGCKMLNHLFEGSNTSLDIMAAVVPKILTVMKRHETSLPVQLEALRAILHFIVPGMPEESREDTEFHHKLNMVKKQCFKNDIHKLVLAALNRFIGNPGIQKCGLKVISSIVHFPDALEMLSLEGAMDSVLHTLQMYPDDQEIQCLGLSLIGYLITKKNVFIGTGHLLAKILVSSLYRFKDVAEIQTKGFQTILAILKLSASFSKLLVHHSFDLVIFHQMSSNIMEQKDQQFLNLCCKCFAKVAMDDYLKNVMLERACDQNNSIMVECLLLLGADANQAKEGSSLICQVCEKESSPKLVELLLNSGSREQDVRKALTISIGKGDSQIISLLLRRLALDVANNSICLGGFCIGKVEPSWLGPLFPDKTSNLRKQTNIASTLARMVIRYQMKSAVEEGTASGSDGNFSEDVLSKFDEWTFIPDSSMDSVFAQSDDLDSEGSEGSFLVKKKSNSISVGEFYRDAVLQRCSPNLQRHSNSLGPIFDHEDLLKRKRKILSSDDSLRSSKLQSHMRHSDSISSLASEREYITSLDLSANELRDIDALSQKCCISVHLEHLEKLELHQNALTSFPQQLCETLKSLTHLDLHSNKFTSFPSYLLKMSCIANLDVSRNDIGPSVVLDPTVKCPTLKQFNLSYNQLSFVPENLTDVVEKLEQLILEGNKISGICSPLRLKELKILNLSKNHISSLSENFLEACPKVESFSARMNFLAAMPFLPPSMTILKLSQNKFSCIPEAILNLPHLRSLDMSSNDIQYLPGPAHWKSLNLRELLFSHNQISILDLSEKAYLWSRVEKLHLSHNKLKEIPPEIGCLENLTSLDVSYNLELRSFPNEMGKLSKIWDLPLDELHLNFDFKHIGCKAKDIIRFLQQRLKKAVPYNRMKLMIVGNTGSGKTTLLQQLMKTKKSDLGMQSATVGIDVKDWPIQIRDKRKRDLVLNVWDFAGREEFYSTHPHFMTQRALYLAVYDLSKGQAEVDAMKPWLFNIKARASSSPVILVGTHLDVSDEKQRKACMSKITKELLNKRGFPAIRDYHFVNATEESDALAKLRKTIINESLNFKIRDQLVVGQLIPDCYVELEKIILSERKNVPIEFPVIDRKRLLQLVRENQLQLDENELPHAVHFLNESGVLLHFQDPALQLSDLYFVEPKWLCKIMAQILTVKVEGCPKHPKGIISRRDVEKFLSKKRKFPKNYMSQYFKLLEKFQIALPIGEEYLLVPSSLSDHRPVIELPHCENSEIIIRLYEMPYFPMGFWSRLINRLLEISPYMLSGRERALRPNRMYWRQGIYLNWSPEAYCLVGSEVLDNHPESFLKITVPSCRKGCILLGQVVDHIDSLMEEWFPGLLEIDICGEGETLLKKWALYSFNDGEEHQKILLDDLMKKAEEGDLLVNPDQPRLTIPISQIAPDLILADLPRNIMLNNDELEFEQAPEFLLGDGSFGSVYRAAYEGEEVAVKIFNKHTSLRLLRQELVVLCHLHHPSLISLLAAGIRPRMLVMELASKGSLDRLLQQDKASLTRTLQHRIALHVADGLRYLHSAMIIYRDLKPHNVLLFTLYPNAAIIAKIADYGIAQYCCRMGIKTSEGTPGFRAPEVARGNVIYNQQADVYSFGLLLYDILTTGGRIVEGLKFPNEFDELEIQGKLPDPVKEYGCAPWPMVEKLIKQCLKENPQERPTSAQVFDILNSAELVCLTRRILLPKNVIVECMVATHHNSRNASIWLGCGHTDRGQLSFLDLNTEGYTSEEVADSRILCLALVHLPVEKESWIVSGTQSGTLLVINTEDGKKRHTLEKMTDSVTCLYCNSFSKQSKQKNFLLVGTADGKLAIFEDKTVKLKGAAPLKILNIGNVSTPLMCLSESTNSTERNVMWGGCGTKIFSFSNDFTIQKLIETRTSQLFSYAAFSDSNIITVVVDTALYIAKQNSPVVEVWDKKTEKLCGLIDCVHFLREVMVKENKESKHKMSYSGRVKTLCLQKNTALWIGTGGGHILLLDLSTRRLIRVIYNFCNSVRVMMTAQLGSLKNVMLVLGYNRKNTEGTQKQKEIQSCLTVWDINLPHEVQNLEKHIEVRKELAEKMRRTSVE

Sequence of Serine/threonine-protein kinase 32B (Homo sapiens) (Q9NY57 whole entry, canonical isoform): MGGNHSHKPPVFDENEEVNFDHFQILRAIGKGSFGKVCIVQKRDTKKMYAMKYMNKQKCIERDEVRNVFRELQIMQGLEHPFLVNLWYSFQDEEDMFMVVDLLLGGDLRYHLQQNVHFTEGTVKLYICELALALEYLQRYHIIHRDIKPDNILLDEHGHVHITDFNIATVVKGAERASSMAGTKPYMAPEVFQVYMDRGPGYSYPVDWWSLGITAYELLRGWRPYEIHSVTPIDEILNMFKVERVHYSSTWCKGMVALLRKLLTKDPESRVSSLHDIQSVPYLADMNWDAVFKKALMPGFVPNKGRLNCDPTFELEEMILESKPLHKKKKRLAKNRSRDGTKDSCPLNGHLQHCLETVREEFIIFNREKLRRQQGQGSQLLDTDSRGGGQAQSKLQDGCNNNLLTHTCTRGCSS

As to `O=C(Nc1cccnc1)c1cc(-c2ccnc(F)c2)ccc1OCc1ccccc1`, the Activity stood at 79% in assay [1]; 31% in assay [2]; 19% in assay [3]; 80% in assay [4]; 35% in assay [5]; 32% in assay [6]. In addition, the Activity in [7] is 64%; in [8] it was 41%; in assay [9], 51%; in assay [10], 16%; in [11] it was 120%; in [12] it was 42%. The inhibition result in assay [13] was “Dose-dependent effect”. Also, the inhibition result in assay [14] is “Active”.
